# Reference: ChEMBL document CHEMBL1148762, “Lysosome and HER3 (ErbB3) selective anticancer agent kahalalide F: semisynthetic modifications and antifungal lead-exploration studies” (J Med Chem, 2007)
# Tests used:
# Type in all cases: functional
# [1] = system: Fusarium solani; assay: Antimicrobial activity against Fusarium solani at 0.3 uM after 48 hrs by microtiter assay
# Procedure, shortened: (§1)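 96-well microdilution broth assay with conidia (3 × 10^5 conidia/mL, harvested from 7-day PDA cultures and filtered) against F. oxysporum, F. proliferatum and F. solani at 0.3, 3 and 30 µM. Plates were held at 24 ± 1 °C under a 12 h photoperiod. Growth was read at 620 nm at 24, 48 and 72 h and reported as percent inhibition from mean absorbance with standard error.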
# [2] = system: HT-29; assay: Cytotoxicity against human HT29 cells
# Procedure, shortened: (§2)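 NCI Developmental Therapeutics Program cell panel. GI50 is the concentration that reduces growth of treated cells to half that of untreated controls. TGI is the concentration that completely halts growth.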
# [3] = system: Fusarium oxysporum; assay: Antimicrobial activity against Fusarium oxysporum at 3 uM after 72 hrs by microtiter assay; procedure, shortened: as §1
# [4] = system: Fusarium solani; assay: Antimicrobial activity against Fusarium solani at 3 uM after 48 hrs by microtiter assay; procedure, shortened: as §1
# [5] = system: Fusarium solani; assay: Antimicrobial activity against Fusarium solani at 0.3 uM after 72 hrs by microtiter assay; procedure, shortened: as §1
# [6] = system: Fusarium solani; assay: Antimicrobial activity against Fusarium solani at 3 uM after 72 hrs by microtiter assay; procedure, shortened: as §1
# [7] = system: UACC-257; assay: Cytotoxicity against human UACC257 cells; procedure, shortened: as §2
# [8] = system: PC-3; assay: Cytotoxicity against human PC3 cells; procedure, shortened: as §2
# [9] = system: Fusarium solani; assay: Antimicrobial activity against Fusarium solani at 30 uM after 48 hrs by microtiter assay; procedure, shortened: as §1
# [10] = system: KM12; assay: Cytotoxicity against human KM12 cells; procedure, shortened: as §2
# [11] = system: Fusarium proliferatum; assay: Antimicrobial activity against Fusarium proliferatum at 0.3 uM after 48 hrs by microtiter assay; procedure, shortened: as §1
# [12] = system: COLO 205; assay: Cytotoxicity against human COLO205 cells; procedure, shortened: as §2
# [13] = system: RPMI-8226; assay: Cytotoxicity against human RPMI8226 cells; procedure, shortened: as §2
# [14] = system: Fusarium proliferatum; assay: Antimicrobial activity against Fusarium proliferatum at 30 uM after 72 hrs by microtiter assay; procedure, shortened: as §1
# [15] = system: Fusarium oxysporum; assay: Antimicrobial activity against Fusarium oxysporum at 30 uM after 48 hrs by microtiter assay; procedure, shortened: as §1
# [16] = system: Fusarium oxysporum; assay: Antimicrobial activity against Fusarium oxysporum at 0.3 uM after 48 hrs by microtiter assay; procedure, shortened: as §1
# [17] = system: SNB-75; assay: Cytotoxicity against human SNB75 cells; procedure, shortened: as §2
# [18] = system: Fusarium proliferatum; assay: Antimicrobial activity against Fusarium proliferatum at 3 uM after 72 hrs by microtiter assay; procedure, shortened: as §1
# [19] = system: Fusarium proliferatum; assay: Antimicrobial activity against Fusarium proliferatum at 3 uM after 48 hrs by microtiter assay; procedure, shortened: as §1
# [20] = system: Hs-578T; assay: Cytotoxicity against human HS578T cells; procedure, shortened: as §2
# [21] = system: DU-145; assay: Cytotoxicity against human DU145 cells; procedure, shortened: as §2
# [22] = system: Fusarium oxysporum; assay: Antimicrobial activity against Fusarium oxysporum at 30 uM after 72 hrs by microtiter assay; procedure, shortened: as §1
# [23] = system: Fusarium oxysporum; assay: Antimicrobial activity against Fusarium oxysporum at 0.3 uM after 72 hrs by microtiter assay; procedure, shortened: as §1
# [24] = system: HCC 2998; assay: Cytotoxicity against human HCC2998 cells; procedure, shortened: as §2
# [25] = system: HCT-15; assay: Cytotoxicity against human HCT15 cells; procedure, shortened: as §2
# [26] = system: SK-OV-3; assay: Cytotoxicity against human SK-OV3 cells; procedure, shortened: as §2
# [27] = system: Fusarium solani; assay: Antimicrobial activity against Fusarium solani at 30 uM after 72 hrs by microtiter assay; procedure, shortened: as §1
# [28] = system: T47D; assay: Cytotoxicity against human T47D cells; procedure, shortened: as §2
# [29] = system: Fusarium proliferatum; assay: Antimicrobial activity against Fusarium proliferatum at 30 uM after 48 hrs by microtiter assay; procedure, shortened: as §1
# [30] = system: Mycobacterium tuberculosis; assay: Antibacterial activity against Mycobacterium tuberculosis H37Rv at 16 ug/mL by micro plate alamar blue assay
# Procedure, shortened: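 M. tuberculosis H37Rv ATCC 27294 grown in BACTEC 12B medium; microplate Alamar blue assay (MABA). Primary screen at a single concentration of 16 µg/mL, read as percent inhibition.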
# [31] = system: NCI-H322M; assay: Cytotoxicity against human NCI-H322M cells; procedure, shortened: as §2
# [32] = system: ACHN; assay: Cytotoxicity against human ACHN cells; procedure, shortened: as §2
# [33] = system: Fusarium oxysporum; assay: Antimicrobial activity against Fusarium oxysporum at 3 uM after 48 hrs by microtiter assay; procedure, shortened: as §1
# [34] = system: A549; assay: Cytotoxicity against human A549 cells; procedure, shortened: as §2
# [35] = system: Fusarium proliferatum; assay: Antimicrobial activity against Fusarium proliferatum at 0.3 uM after 72 hrs by microtiter assay; procedure, shortened: as §1
structure (smiles),measurement,setting,value
C/C=C1\NC(=O)[C@H](Cc2ccccc2)NC(=O)[C@@H](C(C)C)NC(=O)[C@@H]([C@@H](C)CC)NC(=O)[C@H](NC(=O)[C@H](NC(=O)[C@H](CCCNC(=O)c2cc3ccc(N(CC)CC)cc3oc2=O)NC(=O)[C@H]2CCCN2C(=O)[C@H](NC(=O)[C@@H](NC(=O)[C@@H](NC(=O)[C@H](NC(=O)CCCC(C)C)C(C)C)[C@@H](C)O)C(C)C)C(C)C)[C@@H](C)CC)[C@@H](C)OC(=O)[C@H](C(C)C)NC1=O,inhibition at 0.3 µM,[1],0%
same,GI50,[2],2.39 µM
same,TGI,[2],> 100 µM
same,inhibition at 3 µM,[3],0%
same,inhibition at 3 µM,[4],0%
same,inhibition at 0.3 µM,[5],0%
same,inhibition at 3 µM,[6],0%
same,GI50,[7],> 100 µM
same,TGI,[7],> 100 µM
same,GI50,[8],3.7 µM
same,TGI,[8],21.8 µM
same,inhibition at 30 µM,[9],0%
same,GI50,[10],0.413 µM
same,TGI,[10],3.07 µM
same,inhibition at 0.3 µM,[11],0%
same,GI50,[12],4.52 µM
same,TGI,[12],> 100 µM
same,GI50,[13],40.1 µM
same,TGI,[13],> 100 µM
same,inhibition at 30 µM,[14],0%
same,inhibition at 30 µM,[15],0%
same,inhibition at 0.3 µM,[16],0%
same,GI50,[17],2.11 µM
same,TGI,[17],6.87 µM
same,inhibition at 3 µM,[18],0%
same,inhibition at 3 µM,[19],0%
same,GI50,[20],3.03 µM
same,TGI,[20],> 100 µM
same,GI50,[21],0.33 µM
same,TGI,[21],1.83 µM
same,inhibition at 30 µM,[22],0%
same,inhibition at 0.3 µM,[23],0%
same,GI50,[24],2.27 µM
same,TGI,[24],11.4 µM
same,GI50,[25],0.964 µM
same,TGI,[25],17.7 µM
same,GI50,[26],2.55 µM
same,TGI,[26],20.2 µM
same,inhibition at 30 µM,[27],0%
same,GI50,[28],0.518 µM
same,TGI,[28],2.83 µM
same,inhibition at 30 µM,[29],0%
same,inhibition at 16 µg/mL,[30],46%
same,GI50,[31],0.165 µM
same,TGI,[31],0.49 µM
same,GI50,[32],26.4 µM
same,TGI,[32],69.8 µM
same,inhibition at 3 µM,[33],0%
same,GI50,[34],13.7 µM
same,TGI,[34],> 100 µM
same,inhibition at 0.3 µM,[35],0%
